For assay [1], the target named is Integrin alpha-M/beta-2 (Homo sapiens, UniProt P05107+P11215). The assay can be described thus: Agonist activity at CD11b/CD18 expressed in K562 cells assessed as increase in cell adhesion to fibrinogen. In kind it is functional, cell-based. The essentials: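 K562 cells stably transfected with wild-type CD11b/CD18 were tested for compound-induced adhesion to immobilized fibrinogen. The assay was a no-wash cell-adhesion format in TBS containing 1 mM each Ca2+ and Mg2+. Compounds were tested over a range of concentrations. EC50 was taken as the concentration giving a 50% increase in cell adhesion.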

Assay [2] can be described thus: Selectivity ratio for CD11b/CD18 over CD11a/CD18.

Chain of Integrin alpha-M/beta-2 (P05107 23-769 limits assumed, other chains not shown): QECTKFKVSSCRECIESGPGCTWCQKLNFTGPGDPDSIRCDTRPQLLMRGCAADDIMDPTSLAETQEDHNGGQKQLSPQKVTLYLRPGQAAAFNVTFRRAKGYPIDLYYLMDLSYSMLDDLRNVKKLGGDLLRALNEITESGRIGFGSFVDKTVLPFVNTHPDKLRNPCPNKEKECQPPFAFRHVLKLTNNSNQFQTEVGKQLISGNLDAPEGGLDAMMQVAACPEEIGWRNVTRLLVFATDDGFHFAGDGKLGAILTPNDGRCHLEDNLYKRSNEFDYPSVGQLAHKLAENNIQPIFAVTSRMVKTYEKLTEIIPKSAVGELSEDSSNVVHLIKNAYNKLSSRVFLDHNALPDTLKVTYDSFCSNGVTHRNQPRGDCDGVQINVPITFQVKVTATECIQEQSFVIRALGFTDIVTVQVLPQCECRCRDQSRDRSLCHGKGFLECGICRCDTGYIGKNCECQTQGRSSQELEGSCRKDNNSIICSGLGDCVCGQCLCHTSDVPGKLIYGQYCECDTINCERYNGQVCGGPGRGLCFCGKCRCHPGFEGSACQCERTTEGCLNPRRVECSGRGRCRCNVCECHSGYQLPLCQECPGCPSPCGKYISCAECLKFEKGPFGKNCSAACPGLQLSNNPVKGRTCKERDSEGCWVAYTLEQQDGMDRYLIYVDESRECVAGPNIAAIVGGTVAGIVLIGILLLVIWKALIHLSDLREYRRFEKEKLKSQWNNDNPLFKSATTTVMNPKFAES

For `Cc1ccc(C(=O)CN2C(=O)S/C(=C\c3ccc(-c4ccc(Cl)cc4)o3)C2=O)cc1`, the EC50 in assay [1] (read-out: EC50) was greater than 50 µM.
As to `CCOC(=O)CN1C(=O)S/C(=C\c2ccc(N3CCOCC3)o2)C1=O`, in assay [1] (k562), the 50% effective concentration (EC50) result was “Not Active”.
For `CCOC(=O)CN1C(=O)S/C(=C\c2ccc(-c3ccc(Cl)cc3Cl)o2)C1=O`, the EC50 in assay [1] (read-out: EC50) amounted to 13.6 µM. Moreover, in assay [2], the Ratio came out at 2.
For the compound `COC(=O)C(C)N1C(=O)S/C(=C\c2ccc(-c3ccc(Cl)cc3Cl)o2)C1=O` (configuration not stated), in assay [1] (k562), the half-maximal effective concentration (EC50) entry is on record as “Not Active”.
The same measure, in the same setting: in the case of `NS(=O)(=O)c1ccc(N2C(=O)S/C(=C\c3ccc(Cc4ccccc4)o3)C2=O)cc1` it was “Not Active”.
Regarding `O=C1S/C(=C\c2ccc(-c3ccc(Cl)cc3Cl)o2)C(=O)N1c1ccccc1`, the EC50 in assay [1] (read-out: EC50) was greater than 50 µM.
Take `CCOC(=O)CN1C(=O)S/C(=C\c2ccc(-c3ccc(C)cc3Br)o2)C1=O`: the half-maximal effective concentration (EC50) in assay [1] (read-out: EC50) amounted to 18.6 µM.
For the compound `COC(=O)CN1C(=O)S/C(=C\c2ccc(-c3ccc(C(=O)O)cc3)o2)C1=O`, the EC50 result in assay [1] (k562) is given as “Not Active”.
Take `CCOC(=O)CN1C(=O)S/C(=C\c2ccc(-c3ccc(C(=O)O)cc3C)o2)C1=O`: the 50% effective concentration (EC50) result in assay [1] (k562) is listed as “Not Active”.
With `CCOC(=O)CN1C(=O)S/C(=C\c2ccc(-c3ccccc3)o2)C1=O`, the EC50 in assay [1] (read-out: EC50) was 10.5 µM.
Take `COC(=O)CN1C(=O)S/C(=C\c2ccc(Sc3ccccc3)o2)C1=O`: the EC50 result in assay [1] (k562) was “Not Active”.
On to `Cc1cccc(NC(=O)CN2C(=O)S/C(=C\c3ccc(-c4ccccc4)o3)C2=O)c1`, for which, in assay [1] (read-out: EC50), the 50% effective concentration (EC50) amounted to 22.3 µM.
For `CCCN1C(=O)S/C(=C\c2ccc(-c3ccc(Cl)cc3Cl)o2)C1=O`, the concentration for a half-maximal effect (EC50) result in assay [1] (k562) is given as “Not Active”.
In the case of `Cc1ccc(/C=C2\SC(=O)N(C)C2=O)o1`, in assay [1] (k562), the 50% effective concentration (EC50) result is given as “Not Active”.
On to `O=C(CN1C(=O)S/C(=C\c2ccc(-c3ccc(Cl)cc3Cl)o2)C1=O)Nc1ccccc1F`, for which the EC50 result in assay [1] (k562) is reported as “Not Active”.
With `CCOC(=O)CN1C(=O)S/C(=C\c2ccc(N3CCCC3)o2)C1=O`, the EC50 in assay [1] (read-out: EC50) was 23.2 µM.
Take `CCOC(=O)CN1C(=O)S/C(=C\c2ccc(-c3ccc(Br)cc3)o2)C1=O`: in assay [1] (read-out: EC50), the concentration giving a half-maximal response (EC50) stood at 40.4 µM.
Turning to `Cc1cccc(NC(=O)CN2C(=O)/C(=C/c3ccc(Cc4ccco4)o3)SC2=S)c1`, in assay [1] (read-out: EC50), the concentration for a half-maximal effect (EC50) was determined as 18 µM.
As for `CCOC(=O)CN1C(=O)S/C(=C\c2ccc(-c3ccc(Cl)c(C(=O)O)c3)o2)C1=O`, in assay [1] (read-out: EC50), the EC50 was greater than 50 µM.
Regarding `CCOC(=O)CN1C(=O)S/C(=C\c2ccc(-c3cc(C(=O)O)ccc3Cl)o2)C1=O`, the EC50 in assay [1] (read-out: EC50) was found to be 40.9 µM.
As for `O=C(CN1C(=O)S/C(=C\c2ccc(-c3ccc(Cl)cc3Cl)o2)C1=O)c1ccccc1`, in assay [1] (read-out: EC50), the EC50 is 35.6 µM.

As usually defined, the EC50 is the concentration giving half of the maximal effect.

(Values after ChEMBL document CHEMBL1156138, “Identification of novel agonists of the integrin CD11b/CD18” (Bioorg Med Chem Lett, 2009).)
